ChEMBL document CHEMBL3272221, “Phosphorus-nitrogen compounds. 21. Murine oncolytic and antifertility effect of adamantylaziridine compounds” (J Med Chem, 1978)
Active and inactive are the calls of the source. The calls are words filed in the database; no cut-off is given here.

Tests used:
[1] = system: Mus musculus; assay: Antifertility activity in male Swiss albino mouse assessed as nonpregnant female mouse at 33.8 mg/kg, ip qd administered for 5 days followed by mating measured after 5 weeks; assay type: functional, organism-based; set-up: dose 33.8 mg/kg
How it was run: (§1)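 Male Swiss albino mice, 4–6 per group, dosed ip or orally by gavage for five consecutive days (10, 15, 22.5 or 33.8 mg/kg), then serially mated with females over successive mating periods against control groups. Read-outs were nonpregnant/total females and viable/total conceptus per period. Student's t test versus control (p < 0.05) was used only for groups with at least two pregnant females.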

[2] = system: L1210; assay: Antitumor activity against mouse L1210 cells allografted in mouse assessed as mean survival time at 50 mg/kg, ip after 9 days; assay type: functional; conditions: route intraperitoneal
How it was run: (§2)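 Mice bearing ip-implanted L1210 ascites cells dosed ip daily for 9 days, run by NCI contractors. Activity was expressed as % T/C, the mean survival time of treated over control animals as a percent, with >125% taken as active. Deaths at a given dose were recorded as toxicity.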

[3] = system: Mus musculus; assay: Antifertility activity in male Swiss albino mouse assessed as nonpregnant female mouse at 33.8 mg/kg, ip qd administered for 5 days followed by mating measured after 4 weeks; assay type: functional, organism-based; set-up: dose 33.8 mg/kg; how it was run: as §1
[4] = system: Mus musculus; assay: Antifertility activity in male Swiss albino mouse assessed as nonpregnant female mouse at 33.8 mg/kg, po qd administered for 5 days followed by mating measured after 5 weeks; assay type: functional, organism-based; set-up: dose 33.8 mg/kg; how it was run: as §1
[5] = system: Mus musculus; assay: Antifertility activity in male Swiss albino mouse assessed as viable conceptus at 10 mg/kg, ip qd administered for 5 days followed by mating measured after 3 weeks; assay type: functional, organism-based; set-up: dose 10 mg/kg; how it was run: as §1
[6] = system: Mus musculus; assay: Antifertility activity in male Swiss albino mouse assessed as nonpregnant female mouse at 33.8 mg/kg, ip qd administered for 5 days followed by mating measured after 3 weeks; assay type: functional, organism-based; set-up: dose 33.8 mg/kg; how it was run: as §1
[7] = system: Mus musculus; assay: Antifertility activity in male Swiss albino mouse assessed as nonpregnant female mouse at 22.5 mg/kg, po qd administered for 5 days followed by mating measured after 5 weeks; assay type: functional, organism-based; set-up: dose 22.5 mg/kg; how it was run: as §1
[8] = system: Mus musculus; assay: Antifertility activity in male Swiss albino mouse assessed as viable conceptus at 22.5 mg/kg, ip qd administered for 5 days followed by mating measured after 3 weeks; assay type: functional, organism-based; set-up: dose 22.5 mg/kg; how it was run: as §1
[9] = Solubility of the compound in water; assay type: physicochemical; conditions: buffer
How it was run: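 Saturated aqueous solutions were shaken 23 h at 24 °C. The dissolved amount was determined gravimetrically after evaporation and drying at 70 °C.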

[10] = system: Mus musculus; assay: Antifertility activity in male Swiss albino mouse assessed as nonpregnant female mouse at 10 mg/kg, […] administered for 5 days followed by mating measured after 1 week; assay type: functional, organism-based; set-up: dose 10 mg/kg; how it was run: as §1
[11] = system: Mus musculus; assay: Antifertility activity in male Swiss albino mouse assessed as nonpregnant female mouse at 10 mg/kg, ip qd administered for 5 days followed by mating measured after 2 weeks; assay type: functional, organism-based; set-up: dose 10 mg/kg; how it was run: as §1
[12] = system: Mus musculus; assay: Antifertility activity in male Swiss albino mouse assessed as viable conceptus at 10 mg/kg, ip administered for 5 days followed by mating measured after 5 weeks; assay type: functional, organism-based; set-up: dose 10 mg/kg; how it was run: as §1
[13] = system: Mus musculus; assay: Antifertility activity in male Swiss albino mouse assessed as nonpregnant female mouse at 22.5 mg/kg, po qd administered for 5 days followed by mating measured after 3 weeks; assay type: functional, organism-based; set-up: dose 22.5 mg/kg; how it was run: as §1
[14] = system: Mus musculus; assay: Antifertility activity in male Swiss albino mouse assessed as viable conceptus at 10 mg/kg, ip qd administered for 5 days followed by mating measured after 4 weeks; assay type: functional, organism-based; set-up: dose 10 mg/kg; how it was run: as §1
[15] = system: Mus musculus; assay: Antifertility activity in male Swiss albino mouse assessed as viable conceptus at 15 mg/kg, ip administered for 5 days followed by mating measured after 5 weeks; assay type: functional, organism-based; set-up: dose 15 mg/kg; how it was run: as §1
[16] = system: Mus musculus; assay: Antifertility activity in male Swiss albino mouse assessed as nonpregnant female mouse at 33.8 mg/kg, ip qd administered for 5 days followed by mating measured after 1 week; assay type: functional, organism-based; set-up: dose 33.8 mg/kg; how it was run: as §1
[17] = system: Mus musculus; assay: Antifertility activity in male Swiss albino mouse assessed as nonpregnant female mouse at 22.5 mg/kg, ip qd administered for 5 days followed by mating measured after 5 weeks; assay type: functional, organism-based; set-up: dose 22.5 mg/kg; how it was run: as §1
[18] = Octanol-water partition coefficient, log P of the compound; assay type: physicochemical
How it was run: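 Shake-flask partitioning: 0.5 g solute in 50.0 mL each of 1-octanol and water, shaken 18 h at 24 °C. Layers were separated, filtered and evaporated (octanol removed as its water azeotrope), dried at 70 °C and weighed. Concentrations were determined gravimetrically.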

[19] = system: Mus musculus; assay: Antifertility activity in male Swiss albino mouse assessed as nonpregnant female mouse at 33.8 mg/kg, po qd administered for 5 days followed by mating measured after 1 week; assay type: functional, organism-based; set-up: dose 33.8 mg/kg; how it was run: as §1
[20] = system: Mus musculus; assay: Antifertility activity in male Swiss albino mouse assessed as nonpregnant female mouse at 15 mg/kg, po qd administered for 5 days followed by mating measured after 5 weeks; assay type: functional, organism-based; set-up: dose 15 mg/kg; how it was run: as §1
[21] = system: Mus musculus; assay: Antifertility activity in male Swiss albino mouse assessed as nonpregnant female mouse at 22.5 mg/kg, ip qd administered for 5 days followed by mating measured after 1 week; assay type: functional, organism-based; set-up: dose 22.5 mg/kg; how it was run: as §1
[22] = system: Mus musculus; assay: Antifertility activity in male Swiss albino mouse assessed as nonpregnant female mouse at 10 mg/kg, ip qd administered for 5 days followed by mating measured after 4 weeks; assay type: functional, organism-based; set-up: dose 10 mg/kg; how it was run: as §1
[23] = system: Mus musculus; assay: Antifertility activity in male Swiss albino mouse assessed as viable conceptus at 33.8 mg/kg, po qd administered for 5 days followed by mating measured after 3 weeks; assay type: functional, organism-based; set-up: dose 33.8 mg/kg; how it was run: as §1
[24] = system: Mus musculus; assay: Antifertility activity in male Swiss albino mouse assessed as viable conceptus at 10 mg/kg, ip qd administered for 5 days followed by mating measured after 1 week; assay type: functional, organism-based; set-up: dose 10 mg/kg; how it was run: as §1
[25] = system: Mus musculus; assay: Antifertility activity in male Swiss albino mouse assessed as nonpregnant female mouse at 15 mg/kg, po qd administered for 5 days followed by mating measured after 1 week; assay type: functional, organism-based; set-up: dose 15 mg/kg; how it was run: as §1
[26] = system: Mus musculus; assay: Antifertility activity in male Swiss albino mouse assessed as nonpregnant female mouse at 15 mg/kg, ip qd administered for 5 days followed by mating measured after 1 week; assay type: functional, organism-based; set-up: dose 15 mg/kg; how it was run: as §1
[27] = system: Mus musculus; assay: Antifertility activity in male Swiss albino mouse assessed as nonpregnant female mouse at 33.8 mg/kg, ip qd administered for 5 days followed by mating measured after 2 weeks; assay type: functional, organism-based; set-up: dose 33.8 mg/kg; how it was run: as §1
[28] = system: Mus musculus; assay: Antifertility activity in male Swiss albino mouse assessed as viable conceptus at 22.5 mg/kg, ip qd administered for 5 days followed by mating measured after 2 weeks; assay type: functional, organism-based; set-up: dose 22.5 mg/kg; how it was run: as §1
[29] = system: Mus musculus; assay: Toxicity in mouse allografted with mouse L1210 cells assessed as death at 200 mg/kg, ip; assay type: organism-based; set-up: dose 200 mg/kg, route intraperitoneal; conditions: in vivo; how it was run: as §2
[30] = system: Mus musculus; assay: Antifertility activity in male Swiss albino mouse assessed as reduction of litter size at 10 mg/kg, po administered for 5 days followed by mating measured for 2 weeks; assay type: functional, organism-based; set-up: dose 10 mg/kg; how it was run: as §1
[31] = system: Mus musculus; assay: Toxicity in mouse allografted with mouse L1210 cells assessed as death at 20 mg/kg, ip; assay type: organism-based; set-up: dose 20 mg/kg, route intraperitoneal; conditions: in vivo; how it was run: as §2
[32] = system: Mus musculus; assay: Antifertility activity in male Swiss albino mouse assessed as viable conceptus at 10 mg/kg, po qd administered for 5 days followed by mating measured after 4 weeks; assay type: functional, organism-based; set-up: dose 10 mg/kg; how it was run: as §1
[33] = system: L1210; assay: Antitumor activity against mouse L1210 cells allografted in mouse assessed as mean survival time at 10 mg/kg, ip after 9 days; assay type: functional; conditions: route intraperitoneal; how it was run: as §2
[34] = system: Mus musculus; assay: Antifertility activity in male Swiss albino mouse assessed as nonpregnant female mouse at 10 mg/kg, ip qd administered for 5 days followed by mating measured after 3 weeks; assay type: functional, organism-based; set-up: dose 10 mg/kg; how it was run: as §1

In the case of `O=P(N1CC1)(N1CC1)C12CC3CC(CC(C3)C1)C2`, the Activity [1] is reported as “Active”, the T/C [2] is reported as 243% and the Activity [3] is reported as “Active”. The Activity [4] was “inactive”, the Activity [5] was “inactive” and the Activity [6] was “Active”. The Activity [7] was “inactive”, the Activity [8] was “Active” and the solubility [9] was 0.94%. The Activity [10] was “inactive”, the Activity [11] was “inactive” and the Activity [12] was “inactive”. The Activity [13] was “inactive”, the Activity [14] was “inactive” and the Activity [15] was “inactive”. The Activity [16] was “Active”, the Activity [17] was “inactive” and the logP [18] was 0.88. For the same molecule, the Activity [19] was “inactive”, the Activity [20] was “inactive” and the Activity [21] was “Active”. The Activity [22] was “inactive”, the Activity [23] was “inactive” and the Activity [24] was “Active”. For the same molecule, the Activity [25] was “inactive”, the Activity [26] was “Active” and the Activity [27] was “Active”. The Activity [28] was “inactive” and the Activity [29] was “Toxic”.
For `O=P(NC12CC3CC(CC(C3)C1)C2)(N1CC1)N1CC1`, the Activity [30] was “Active”, the Activity [31] was “Toxic” and the solubility [9] was 0.13%. For the same molecule, the logP [18] was 1.45, the Activity [32] was “inactive” and the Activity [24] was “Active”. For the same molecule, the T/C [33] was 244% and the Activity [34] was “Active”.
